This is an account of results in ChEMBL document CHEMBL1135831, “Expansion of structure-activity studies of piperidine analogues of 1-[2-(diphenylmethoxy)ethyl]-4-(3-phenylpropyl)piperazine (GBR 12935) compounds by altering substitutions in the N-benzyl moiety and behavioral pharmacology of selected molecules” (J Med Chem, 2002).

The nature of assay [1]: Selectivity ratio 3[H]DA uptake /DAT binding.
Assay [2] addresses Norepinephrine transporter (Rattus norvegicus, UniProt Q9WTR4). In words: Inhibition of [3H]- […] binding to Norepinephrine transporter.
The species entered for assay [3] is Rattus norvegicus. In words: Inhibition of [3H]- DA (Dopamine) uptake in rat striatal synaptosomes. The class given is functional. Particulars: Brain.
Assay [4] concerns the target Monoamine transporters; Norepininephrine & dopamine (Rattus norvegicus) (UniProt P23977+Q9WTR4). Briefly: Selectivity ratio against dopamine and norepinephrine transporter binding. It is filed as protein assay. In outline:
(§1)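 Ratio of radioligand binding values: SERT ([³H]citalopram) or NET ([³H]nisoxetine) over DAT ([³H]WIN 35,428). Binding 0–4 °C, 2 h (DAT, SERT) or 3 h (NET), final Na⁺ 30 mM (DAT, SERT) or 225 mM (NET); each value from three independent experiments in triplicate.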

Assay [5] has as its target Monoamine transporters; serotonin & dopamine (Rattus norvegicus) (UniProt P31652+P23977). In words: Relative binding to serotonin and dopamine transporters. The class given is protein assay. Put shortly: as §1
Assay [6] has as its target Sodium-dependent dopamine transporter (Rattus norvegicus, UniProt P23977). Briefly: Inhibition of 3[H] WIN-35 428 binding to Dopamine transporter (DAT).
Assay [7] is filed under the species Rattus norvegicus. Briefly: Concentration causing 50% Inhibition of [3H]- DA (Dopamine) uptake in rat striatal synaptosomes. The class given is functional. Particulars: Brain.
In assay [8] the target is Sodium-dependent serotonin transporter (Rattus norvegicus, UniProt P31652). In words: Inhibition of [3H]- citalopram binding to Serotonin transporter.
Sodium-dependent serotonin transporter, sequence (P31652 whole entry): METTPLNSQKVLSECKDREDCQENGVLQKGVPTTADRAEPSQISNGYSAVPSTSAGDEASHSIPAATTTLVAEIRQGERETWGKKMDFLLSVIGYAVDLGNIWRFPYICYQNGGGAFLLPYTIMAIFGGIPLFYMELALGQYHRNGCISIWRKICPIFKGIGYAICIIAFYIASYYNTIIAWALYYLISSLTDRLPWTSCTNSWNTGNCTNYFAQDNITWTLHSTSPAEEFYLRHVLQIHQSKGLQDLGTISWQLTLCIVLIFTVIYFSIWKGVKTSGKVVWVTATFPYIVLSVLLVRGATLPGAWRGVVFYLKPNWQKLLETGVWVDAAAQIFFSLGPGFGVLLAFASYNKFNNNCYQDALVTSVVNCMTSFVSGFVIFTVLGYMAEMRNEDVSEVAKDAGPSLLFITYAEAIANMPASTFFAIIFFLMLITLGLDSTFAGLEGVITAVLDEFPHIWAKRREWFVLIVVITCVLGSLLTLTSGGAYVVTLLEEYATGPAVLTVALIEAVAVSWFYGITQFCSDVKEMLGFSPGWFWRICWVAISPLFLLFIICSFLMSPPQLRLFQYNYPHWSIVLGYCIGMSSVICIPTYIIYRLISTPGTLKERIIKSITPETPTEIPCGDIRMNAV

Sodium-dependent dopamine transporter, sequence (P23977 whole entry): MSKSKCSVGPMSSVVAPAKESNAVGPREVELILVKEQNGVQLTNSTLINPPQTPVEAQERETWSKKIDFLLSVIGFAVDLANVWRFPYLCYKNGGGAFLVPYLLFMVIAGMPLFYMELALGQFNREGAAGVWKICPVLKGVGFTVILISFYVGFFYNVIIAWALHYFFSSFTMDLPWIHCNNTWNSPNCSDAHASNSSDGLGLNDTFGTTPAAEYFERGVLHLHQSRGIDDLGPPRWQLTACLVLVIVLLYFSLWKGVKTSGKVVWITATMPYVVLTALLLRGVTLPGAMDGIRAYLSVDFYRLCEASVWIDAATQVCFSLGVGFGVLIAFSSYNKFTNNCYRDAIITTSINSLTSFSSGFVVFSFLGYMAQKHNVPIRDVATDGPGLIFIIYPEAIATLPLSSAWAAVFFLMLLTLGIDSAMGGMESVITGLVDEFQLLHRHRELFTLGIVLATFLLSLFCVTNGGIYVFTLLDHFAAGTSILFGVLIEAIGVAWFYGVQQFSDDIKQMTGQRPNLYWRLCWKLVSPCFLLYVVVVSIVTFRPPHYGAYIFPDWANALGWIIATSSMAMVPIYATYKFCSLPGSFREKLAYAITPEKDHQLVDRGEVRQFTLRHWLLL
Monoamine transporters; serotonin & dopamine (Rattus norvegicus), sequence (P23977 whole entry, looked up): as the sequence (P23977 whole entry) above
Monoamine transporters; serotonin & dopamine (Rattus norvegicus), sequence (P31652 whole entry, looked up): as the sequence (P31652 whole entry) above
Norepinephrine transporter, sequence (Q9WTR4 whole entry): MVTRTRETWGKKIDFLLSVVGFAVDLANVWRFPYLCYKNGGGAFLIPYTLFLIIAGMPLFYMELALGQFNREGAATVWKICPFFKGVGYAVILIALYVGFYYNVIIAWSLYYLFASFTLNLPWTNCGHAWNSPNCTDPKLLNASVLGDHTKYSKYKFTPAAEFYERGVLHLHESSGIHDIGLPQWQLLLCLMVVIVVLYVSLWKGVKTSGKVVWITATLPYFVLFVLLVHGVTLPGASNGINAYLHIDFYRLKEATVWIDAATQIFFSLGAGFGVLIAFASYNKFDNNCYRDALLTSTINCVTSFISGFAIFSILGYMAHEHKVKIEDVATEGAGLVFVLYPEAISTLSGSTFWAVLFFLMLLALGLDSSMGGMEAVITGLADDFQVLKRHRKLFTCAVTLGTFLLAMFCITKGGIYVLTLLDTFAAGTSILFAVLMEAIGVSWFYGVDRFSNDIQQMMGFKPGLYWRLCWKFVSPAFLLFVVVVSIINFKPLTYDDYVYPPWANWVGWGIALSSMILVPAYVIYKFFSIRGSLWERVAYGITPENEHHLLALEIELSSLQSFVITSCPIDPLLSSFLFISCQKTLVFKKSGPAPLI

`Oc1cccc(CN2CCC(CCOC(c3ccccc3)c3ccccc3)CC2)c1`: the values for the Ratio in assay [1], in assay [4] and in assay [5] were 0.72, 47 and 69, respectively. For the same compound, the IC50 in assay [2] came out at 678 nM; in the assay filed under Rattus norvegicus [3], 10.4 nM.

For the compound `C=C(C)c1ccc(CN2CCC(CCOC(c3ccccc3)c3ccccc3)CC2)cc1`, the Ratio in assay [1] is 0.26; in assay [4], 72; in assay [5] it was 88. In addition, the IC50 stood at 832 nM in assay [2], 11.6 nM in assay [6], 3.1 nM in the assay listed under Rattus norvegicus [7] and 1030 nM in assay [8].

Regarding `Ic1ccc(CN2CCC(CCOC(c3ccccc3)c3ccccc3)CC2)cc1`, the figures for the Ratio in assay [1], in assay [4] and in assay [5] were 2.1, 1200 and 3040, respectively. For the same compound, the IC50 in assay [2] amounted to 1150 nM; in the assay filed under Rattus norvegicus [7], 2.01 nM.

Regarding `C#Cc1ccc(CN2CCC(CCOC(c3ccccc3)c3ccccc3)CC2)cc1`, the Ratio in assay [1] is 1.2; in assay [4] it was 180; in assay [5], 250. Also, the IC50 in assay [2] was 760 nM; in assay [6], 4.1 nM; in the assay listed under Rattus norvegicus [7] it was 4.81 nM; in assay [8] it was 1040 nM.

Turning to `COC(=O)c1ccc(CN2CCC(CCOC(c3ccccc3)c3ccccc3)CC2)cc1`, the Ratio in assay [1] is 0.23; in assay [5], 110. Also, the IC50 in assay [6] came out at 8.23 nM; in the assay listed under Rattus norvegicus [7], 1.94 nM; in assay [8], 924 nM.

Consider `CC#Cc1ccc(CN2CCC(CCOC(c3ccccc3)c3ccccc3)CC2)cc1`, for which the IC50 in assay [2] is 1170 nM; in assay [6] it was 65.1 nM; in assay [8], 2410 nM. Further, the Ratio amounted to 18 in assay [4] and 37 in assay [5].

In the case of `Oc1ccc(CN2CCC(CCOC(c3ccccc3)c3ccccc3)CC2)cc1`, the figures for the IC50 in assay [2], in assay [6] and in assay [8] were 3340 nM, 240 nM and 4330 nM, respectively. In addition, the Ratio in assay [4] came to 14; in assay [5] it was 18.

Take `COc1cccc(CN2CCC(CCOC(c3ccccc3)c3ccccc3)CC2)c1`: the Ratio in assay [1] came out at 0.34; in assay [4], 24; in assay [5], 55. The IC50 in assay [2] was found to be 472 nM; in the assay listed under Rattus norvegicus [3], 6.68 nM; in assay [8], 1080 nM.

For the compound `C=Cc1ccc(CN2CCC(CCOC(c3ccccc3)c3ccccc3)CC2)cc1`, the Ratio came out at 0.36 in assay [1], 240 in assay [4] and 500 in assay [5]. Besides, the IC50 in assay [2] was 715 nM; in assay [6], 2.96 nM; in the assay filed under Rattus norvegicus [7], 1.08 nM; in assay [8], 1470 nM.
